Results as given in ChEMBL document CHEMBL1177762, “Identification of a sulfonamide series of CCR2 antagonists” (Bioorg Med Chem Lett, 2010).
Values belong to the molecule of their own block, whether it stands above or below them.

What was measured:
[1] = target: T1, C-C chemokine receptor type 2 (Homo sapiens, UniProt P41597); test: Antagonist activity at human CCR2 expressed in CHO cells assessed as inhibition of MCP1-induced [35S]-GTPgammaS binding after 3 hrs; assay type: functional, cell-based
Target sequence in this assay (P41597 whole entry): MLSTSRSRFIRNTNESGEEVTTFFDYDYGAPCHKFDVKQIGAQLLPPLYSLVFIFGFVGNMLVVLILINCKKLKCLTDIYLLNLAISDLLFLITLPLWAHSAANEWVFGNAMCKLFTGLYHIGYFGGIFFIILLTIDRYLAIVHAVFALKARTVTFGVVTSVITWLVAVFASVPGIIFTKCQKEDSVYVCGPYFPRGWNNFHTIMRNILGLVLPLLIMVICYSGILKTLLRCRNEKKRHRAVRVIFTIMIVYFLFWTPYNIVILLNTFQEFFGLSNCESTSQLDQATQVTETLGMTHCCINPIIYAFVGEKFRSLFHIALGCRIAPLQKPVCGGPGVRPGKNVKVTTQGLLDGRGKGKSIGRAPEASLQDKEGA

[2] = target: C-C chemokine receptor type 1 (Homo sapiens) (UniProt P32246); test: Antagonist activity at human CCR1
[3] = target: T1, C-C chemokine receptor type 2; test: Antagonist activity at CCR2 in human THP1 cells assessed as inhibition of CCL2-induced chemotaxis at 1 uM in presence of 0.1% human serum; assay type: functional, cell-based; conditions: THP-1
Summary of the method: (§1)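 Boyden chamber (48-well) chemotaxis of THP-1 cells stimulated with CCL2. Foetal bovine serum or human serum was added to the assay buffer.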
Target sequence in this assay (P41597 whole entry, looked up): as the sequence (P41597 whole entry) above

[4] = target: T1, C-C chemokine receptor type 2; test: Antagonist activity at CCR2 in human THP1 cells assessed as inhibition of CCL2-induced chemotaxis at 1 uM in presence of 1% human serum; assay type: functional, cell-based; conditions: THP-1; summary of the method: as §1
Target sequence in this assay (P41597 whole entry, looked up): as the sequence (P41597 whole entry) above

[5] = Oral bioavailability in rat; assay type: ADME, organism-based; conditions: in vivo
[6] = Half life in iv dosed in rat; assay type: ADME, organism-based; conditions: in vivo
[7] = Half life in po dosed in rat; assay type: ADME, organism-based; conditions: in vivo
[8] = Clearance in rat; assay type: ADME, organism-based; conditions: in vivo
Rattus norvegicus = species: Rattus norvegicus; test: Volume of distribution in rat; assay type: ADME, organism-based; conditions: in vivo
Cytochrome P450 1A2 = target: T2, Cytochrome P450 1A2 (Homo sapiens, UniProt P05177); test: Inhibition of CYP1A2; assay type: ADME
T2 sequence (P05177 whole entry): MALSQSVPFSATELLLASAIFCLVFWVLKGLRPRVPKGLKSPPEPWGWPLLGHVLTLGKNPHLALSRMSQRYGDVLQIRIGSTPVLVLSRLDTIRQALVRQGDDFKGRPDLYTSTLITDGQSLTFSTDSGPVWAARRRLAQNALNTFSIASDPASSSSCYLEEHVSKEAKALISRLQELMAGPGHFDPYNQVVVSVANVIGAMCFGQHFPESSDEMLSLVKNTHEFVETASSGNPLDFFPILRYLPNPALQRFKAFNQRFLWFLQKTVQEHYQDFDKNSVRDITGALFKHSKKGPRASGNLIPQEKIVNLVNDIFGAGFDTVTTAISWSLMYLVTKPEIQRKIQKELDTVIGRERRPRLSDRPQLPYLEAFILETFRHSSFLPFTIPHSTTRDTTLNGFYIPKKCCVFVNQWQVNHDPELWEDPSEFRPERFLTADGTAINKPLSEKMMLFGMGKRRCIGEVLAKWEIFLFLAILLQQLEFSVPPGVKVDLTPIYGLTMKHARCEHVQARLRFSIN

Cytochrome P450 2C19 = Cytochrome P450 2C19 (Homo sapiens, UniProt P33261); test: Inhibition of CYP2C19; assay type: ADME
Cytochrome P450 2C9 = Cytochrome P450 2C9 (Homo sapiens, UniProt P11712); test: Inhibition of CYP2C9; assay type: ADME
Cytochrome P450 2D6 = Cytochrome P450 2D6 (Homo sapiens, UniProt P10635); test: Inhibition of CYP2D6; assay type: ADME
Cytochrome P450 3A4 = Cytochrome P450 3A4 (Homo sapiens, UniProt P08684); test: Inhibition of CYP3A4; assay type: ADME
[9] = target: T3, C-C chemokine receptor type 4 (Homo sapiens, UniProt P51679); test: Antagonist activity at CCR4; assay type: functional
T3 sequence (P51679 whole entry): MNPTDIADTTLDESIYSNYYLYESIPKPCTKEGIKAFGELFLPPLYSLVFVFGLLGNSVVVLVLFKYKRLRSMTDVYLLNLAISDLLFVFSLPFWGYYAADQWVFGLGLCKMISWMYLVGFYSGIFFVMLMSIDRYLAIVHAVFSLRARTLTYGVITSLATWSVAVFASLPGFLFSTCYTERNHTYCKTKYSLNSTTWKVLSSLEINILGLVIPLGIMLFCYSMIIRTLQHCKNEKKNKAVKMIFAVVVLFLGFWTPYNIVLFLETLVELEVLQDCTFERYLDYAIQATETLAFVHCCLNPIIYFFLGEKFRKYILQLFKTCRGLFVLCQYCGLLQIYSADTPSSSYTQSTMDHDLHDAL

[10] = target: C-C chemokine receptor type 5 (Homo sapiens, UniProt P51681); test: Antagonist activity at CCR5; assay type: functional
[11] = Lipophilicity, log D of the compound; assay type: physicochemical; conditions: octanol/water
Albumin [12] = target: T4, Albumin (Homo sapiens, UniProt P02768); test: Binding affinity to immobilised human serum albumin by chromatographic analysis; assay type: ADME; conditions: isolated protein
Albumin [13] = target: T4, Albumin; test: Binding affinity to immobilised human serum albumin by ultrafiltration and biacore method; assay type: ADME; conditions: isolated protein
[14] = target: T5, C-C chemokine receptor type 1 (Homo sapiens, UniProt P32246); test: Antagonist activity at human CCR1 assessed as inhibition of MIP-1-alpha-induced [35S]-GTPgammaS binding after 3 to 4 hrs; assay type: functional
T5 sequence (P32246 whole entry): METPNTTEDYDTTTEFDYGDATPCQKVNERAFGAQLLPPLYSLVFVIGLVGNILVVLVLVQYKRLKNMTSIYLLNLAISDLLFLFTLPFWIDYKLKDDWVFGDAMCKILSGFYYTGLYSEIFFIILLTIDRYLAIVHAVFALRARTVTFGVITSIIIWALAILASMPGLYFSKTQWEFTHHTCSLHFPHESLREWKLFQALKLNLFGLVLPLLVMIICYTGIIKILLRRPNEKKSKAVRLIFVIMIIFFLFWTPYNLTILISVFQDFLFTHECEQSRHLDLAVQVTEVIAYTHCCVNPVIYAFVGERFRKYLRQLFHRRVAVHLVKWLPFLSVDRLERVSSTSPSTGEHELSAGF

[15] = target: C-C chemokine receptor type 2 (Mus musculus, UniProt P51683); test: Antagonist activity at mouse CCR2; assay type: functional
[16] = target: C-C chemokine receptor type 1 (Homo sapiens) (UniProt P32246); test: Antagonist activity at CCR1
[17] = target: Voltage-gated inwardly rectifying potassium channel KCNH2 (Homo sapiens, UniProt Q12809); test: Binding affinity to human ERG by fluorescence-polarization binding assay
[18] = target: T1, C-C chemokine receptor type 2; test: Inhibition of CCR2-mediated chemotaxis in human THP1 cells assessed as half life of reversibility at 10 uM after assay buffer exchange; assay type: cell-based; conditions: THP-1
Summary of the method: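 THP-1 cells were preincubated with compound at 10 µM for 30 min. The assay buffer was then exchanged and CCL2-driven chemotaxis was stimulated periodically to generate a reversibility curve. The half-life of reversibility was taken from this curve.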
Target sequence in this assay (P41597 whole entry, looked up): as the sequence (P41597 whole entry) above

Cytochrome P450 2C9, sequence (P11712 whole entry): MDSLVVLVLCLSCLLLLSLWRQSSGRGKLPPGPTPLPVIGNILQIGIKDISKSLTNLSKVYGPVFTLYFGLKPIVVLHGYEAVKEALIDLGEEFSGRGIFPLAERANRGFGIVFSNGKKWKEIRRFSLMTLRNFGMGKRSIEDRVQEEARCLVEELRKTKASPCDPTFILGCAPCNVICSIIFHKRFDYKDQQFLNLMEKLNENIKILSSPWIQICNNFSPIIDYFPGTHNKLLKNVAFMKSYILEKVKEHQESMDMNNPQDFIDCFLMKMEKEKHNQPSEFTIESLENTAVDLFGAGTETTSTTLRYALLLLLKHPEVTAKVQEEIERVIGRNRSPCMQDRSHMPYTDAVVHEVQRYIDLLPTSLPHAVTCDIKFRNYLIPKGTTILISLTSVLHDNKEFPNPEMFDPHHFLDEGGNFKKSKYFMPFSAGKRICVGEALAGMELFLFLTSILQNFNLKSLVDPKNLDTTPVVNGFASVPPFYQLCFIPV
Cytochrome P450 2D6, sequence (P10635 whole entry): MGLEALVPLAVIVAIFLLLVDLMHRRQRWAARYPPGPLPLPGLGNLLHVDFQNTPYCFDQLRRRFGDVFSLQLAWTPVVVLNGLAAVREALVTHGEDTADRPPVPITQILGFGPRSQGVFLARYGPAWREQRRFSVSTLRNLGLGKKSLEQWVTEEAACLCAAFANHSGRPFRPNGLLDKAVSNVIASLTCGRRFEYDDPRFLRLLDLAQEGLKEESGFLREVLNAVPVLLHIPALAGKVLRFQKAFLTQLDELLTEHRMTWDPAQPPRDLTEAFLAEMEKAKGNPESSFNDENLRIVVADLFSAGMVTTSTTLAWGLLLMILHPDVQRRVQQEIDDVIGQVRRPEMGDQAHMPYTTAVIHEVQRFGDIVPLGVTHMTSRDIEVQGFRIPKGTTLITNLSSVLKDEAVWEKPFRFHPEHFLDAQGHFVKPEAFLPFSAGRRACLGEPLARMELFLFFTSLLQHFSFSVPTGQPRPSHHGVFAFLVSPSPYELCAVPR
Cytochrome P450 2C19, sequence (P33261 whole entry): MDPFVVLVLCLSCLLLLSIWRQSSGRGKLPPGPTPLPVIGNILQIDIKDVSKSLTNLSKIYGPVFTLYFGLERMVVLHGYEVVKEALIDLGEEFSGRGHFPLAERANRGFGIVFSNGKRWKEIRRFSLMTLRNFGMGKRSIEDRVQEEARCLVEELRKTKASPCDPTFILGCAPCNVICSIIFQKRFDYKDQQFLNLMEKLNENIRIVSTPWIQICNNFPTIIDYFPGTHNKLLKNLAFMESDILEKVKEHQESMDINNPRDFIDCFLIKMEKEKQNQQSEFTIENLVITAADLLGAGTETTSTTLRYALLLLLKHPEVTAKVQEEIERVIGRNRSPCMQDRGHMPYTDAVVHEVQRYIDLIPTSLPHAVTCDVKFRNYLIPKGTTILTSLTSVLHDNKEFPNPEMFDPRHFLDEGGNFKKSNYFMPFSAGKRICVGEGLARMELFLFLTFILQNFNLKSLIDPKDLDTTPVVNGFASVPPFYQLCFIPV
Cytochrome P450 3A4, sequence (P08684 whole entry): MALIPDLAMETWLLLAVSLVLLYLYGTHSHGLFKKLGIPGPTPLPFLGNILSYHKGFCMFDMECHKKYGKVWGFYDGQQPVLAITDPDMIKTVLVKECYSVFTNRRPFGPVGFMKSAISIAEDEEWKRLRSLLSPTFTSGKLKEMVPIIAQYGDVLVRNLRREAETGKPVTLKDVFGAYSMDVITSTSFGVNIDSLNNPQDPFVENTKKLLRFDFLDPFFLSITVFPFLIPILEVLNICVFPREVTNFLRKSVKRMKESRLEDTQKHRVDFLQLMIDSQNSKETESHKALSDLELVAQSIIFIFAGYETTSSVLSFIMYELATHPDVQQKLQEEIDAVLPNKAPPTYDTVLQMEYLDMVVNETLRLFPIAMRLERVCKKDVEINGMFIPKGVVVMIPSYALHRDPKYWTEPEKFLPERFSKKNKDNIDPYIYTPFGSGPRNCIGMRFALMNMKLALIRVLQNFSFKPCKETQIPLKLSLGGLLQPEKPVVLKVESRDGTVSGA
C-C chemokine receptor type 2 (Mus musculus, UniProt P51683), sequence (P51683 whole entry): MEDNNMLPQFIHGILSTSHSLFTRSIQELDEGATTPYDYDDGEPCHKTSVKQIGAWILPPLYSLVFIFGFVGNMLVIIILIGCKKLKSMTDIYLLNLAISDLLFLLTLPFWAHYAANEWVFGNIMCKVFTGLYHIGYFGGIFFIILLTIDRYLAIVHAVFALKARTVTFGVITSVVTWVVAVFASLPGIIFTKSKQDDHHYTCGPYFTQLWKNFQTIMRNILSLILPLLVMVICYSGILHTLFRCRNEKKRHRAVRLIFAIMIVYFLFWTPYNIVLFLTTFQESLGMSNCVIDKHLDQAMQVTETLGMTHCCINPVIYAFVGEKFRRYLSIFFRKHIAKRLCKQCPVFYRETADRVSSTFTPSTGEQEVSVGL
T4 sequence (P02768 whole entry): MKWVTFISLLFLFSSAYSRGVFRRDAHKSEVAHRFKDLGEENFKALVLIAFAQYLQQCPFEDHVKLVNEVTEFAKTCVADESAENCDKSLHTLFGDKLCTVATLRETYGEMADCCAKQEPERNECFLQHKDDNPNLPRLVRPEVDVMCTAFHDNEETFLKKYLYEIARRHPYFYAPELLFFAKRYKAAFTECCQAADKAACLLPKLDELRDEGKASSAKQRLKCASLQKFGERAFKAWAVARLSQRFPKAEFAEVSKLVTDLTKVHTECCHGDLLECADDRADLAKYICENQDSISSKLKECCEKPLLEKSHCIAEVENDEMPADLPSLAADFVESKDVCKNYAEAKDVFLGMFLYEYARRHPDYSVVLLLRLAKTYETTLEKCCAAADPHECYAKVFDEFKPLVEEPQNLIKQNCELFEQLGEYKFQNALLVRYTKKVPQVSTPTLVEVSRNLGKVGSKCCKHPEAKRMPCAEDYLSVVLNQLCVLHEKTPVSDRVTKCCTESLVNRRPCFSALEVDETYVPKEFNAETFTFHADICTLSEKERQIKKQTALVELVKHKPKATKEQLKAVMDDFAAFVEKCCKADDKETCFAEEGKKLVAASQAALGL
C-C chemokine receptor type 5, sequence (P51681 whole entry): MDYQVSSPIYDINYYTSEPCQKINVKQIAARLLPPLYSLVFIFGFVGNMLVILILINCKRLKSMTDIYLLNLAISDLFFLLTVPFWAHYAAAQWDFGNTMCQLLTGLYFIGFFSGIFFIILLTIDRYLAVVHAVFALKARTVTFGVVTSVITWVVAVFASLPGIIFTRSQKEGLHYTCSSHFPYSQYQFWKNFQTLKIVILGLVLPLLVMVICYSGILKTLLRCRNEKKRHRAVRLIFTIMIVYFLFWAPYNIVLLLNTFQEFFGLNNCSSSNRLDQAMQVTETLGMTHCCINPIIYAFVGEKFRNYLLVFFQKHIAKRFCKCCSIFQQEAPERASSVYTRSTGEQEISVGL

SMILES: N#Cc1ccc(Oc2ccccc2C(=O)O)c(NS(=O)(=O)c2ccc(Cl)cc2)c1
- Ki [1]: 63.1 nM
- Ki [2]: 1000 nM

SMILES: O=C(O)c1ccccc1Oc1cnccc1NS(=O)(=O)c1ccc(Cl)c(Cl)c1
- Ki [1]: 50.1 nM
- inhibition [3]: 15%
- inhibition [4]: 0%

SMILES: O=S(=O)(Nc1cc(Cl)cnc1Oc1cccnn1)c1ccc(Cl)c(Cl)c1
- Ki [1]: 200 nM

SMILES: O=C(O)c1ccccc1Oc1ccc(Cl)cc1NS(=O)(=O)c1ccc(Cl)c(Cl)c1
- bioavailability [5]: 70%
- half-life [6]: 6.5 h
- half-life [7]: 5.9 h
- clearance [8]: 0.6 mL/min/kg
- Vd (Rattus norvegicus): 0.2 L/kg
- IC50 (Cytochrome P450 1A2): 39800 nM
- IC50 (Cytochrome P450 2C19): 11000 nM
- IC50 (Cytochrome P450 2C9): 4170 nM
- IC50 (Cytochrome P450 2D6): 53700 nM
- IC50 (Cytochrome P450 3A4): 10000 nM
- Ki [9]: 398 nM
- IC50 [10]: 631 nM

SMILES: O=C(O)c1ccccc1Oc1ncncc1NS(=O)(=O)c1ccc(Cl)c(Cl)c1
- Ki [1]: 398 nM

SMILES: O=S(=O)(Nc1cc(Cl)cnc1Oc1cncc(Cl)c1)c1ccc(Cl)c(Cl)c1
- Ki [1]: 12.6 nM
- inhibition [3]: 55%
- inhibition [4]: 0%
- logD [11]: 3.1
- bioavailability [5]: 58%
- half-life [6]: 1.2 h
- clearance [8]: 2.4 mL/min/kg
- Vd (Rattus norvegicus): 0.2 L/kg
- IC50 (Cytochrome P450 1A2): > 100000 nM
- IC50 (Cytochrome P450 2C19): 6610 nM
- IC50 (Cytochrome P450 2C9): 1070 nM
- IC50 (Cytochrome P450 2D6): > 100000 nM
- IC50 (Cytochrome P450 3A4): 437 nM

SMILES: O=S(=O)(Nc1cc(Cl)cnc1Oc1cccnc1)c1ccc(Cl)c(Cl)c1
- Ki [1]: 20 nM
- inhibition [3]: 36%
- inhibition [4]: 5.4%
- logD [11]: 2.32
- Activity (Albumin [12]): > 98%
- Activity (Albumin [13]): > 99.5%

SMILES: O=C(O)c1ccccc1Oc1c(F)cc(C(F)(F)F)cc1NS(=O)(=O)c1ccc(Cl)cc1
- Ki [1]: 31.6 nM
- Ki [14]: 126 nM
- Ki [15]: 251 nM

SMILES: Cc1ccc(NS(=O)(=O)c2ccc(Cl)cc2)c(Oc2ccccc2C(=O)O)c1
- Ki [1]: 631 nM
- Ki [16]: 631 nM

SMILES: O=C(O)c1ccccc1Oc1ccc(C(F)(F)F)cc1NS(=O)(=O)c1ccc(Cl)cc1
- Ki [1]: 794 nM
- Ki [14]: 501 nM
- Ki [15]: 1580 nM

SMILES: O=C(O)c1ccccc1Oc1cccc(F)c1NS(=O)(=O)c1ccc(Cl)cc1
- Ki [1]: > 3160 nM
- Ki [16]: > 3160 nM

SMILES: Cc1cccc(NS(=O)(=O)c2ccc(Cl)cc2)c1Oc1ccccc1C(=O)O
- Ki [1]: > 3160 nM
- Ki [2]: > 3160 nM

More lines, in order of falling Ki [1], values ahead:

- Ki [1]: 10 nM
- inhibition [3]: 17%
- inhibition [4]: 0%
- logD [11]: -0.67
SMILES: O=C(O)c1cncc(Oc2ncc(Cl)cc2NS(=O)(=O)c2ccc(Cl)c(Cl)c2)c1

- Ki [1]: 5.01 nM
SMILES: O=C(O)c1ccccc1Oc1ccc(Cl)cc1NS(=O)(=O)c1ccc(Cl)s1

- Ki [1]: 3.16 nM
- logD [11]: 0.4
SMILES: O=C(O)c1ccc(Oc2ncc(Cl)cc2NS(=O)(=O)c2ccc(Cl)c(Cl)c2)cc1

- Ki [1]: 2 nM
SMILES: O=C(O)c1c(F)cccc1Oc1ncc(Cl)cc1NS(=O)(=O)c1ccc(Cl)c(Cl)c1

- Ki [1]: 1.26 nM
- inhibition [3]: 67%
- inhibition [4]: 37%
- logD [11]: 0.8
- bioavailability [5]: 97%
- half-life [6]: 4.5 h
- half-life [7]: 4.5 h
- clearance [8]: 0.71 mL/min/kg
- Vd (Rattus norvegicus): 0.12 L/kg
- IC50 (Cytochrome P450 1A2): 39800 nM
- IC50 (Cytochrome P450 2C19): 39800 nM
- IC50 (Cytochrome P450 2C9): 21400 nM
- IC50 (Cytochrome P450 2D6): 100000 nM
- IC50 (Cytochrome P450 3A4): 100000 nM
- Ki [9]: 794 nM
- IC50 [10]: 251 nM
- T1/2 [18]: 4.67 h
SMILES: O=C(O)c1ccccc1Oc1ncc(Cl)cc1NS(=O)(=O)c1ccc(Cl)c(Cl)c1
- IC50 [17]: > 31600 nM
